Compound activity deposited in PubChem BioAssay by several laboratories.
Rows were chosen to be rich in hits. Some 4.9% of all compounds tested hit in one or more screens of this group.
STAT3 inh: inhibitors of IL-6 induced STAT3 signaling | U3A cells, IL-6 STAT3-luciferase reporter, luminescence; host cell line lacks STAT1 | inhibition, % at 5.5 µM | 190,000 tested, 0.89% active;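 active means inhibition above the mean inhibition across all screened compounds plus 3 SD, cut at about 44% in these data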
STAT1 act: activators of IFN-gamma induced STAT1 signaling. AID 932. activation (% of control), % at 5.5 µM. 200,000 tested, 2.6% active. NIH 3T3 STAT1-luciferase reporter, luminescence; 100% = IFN-gamma alone, no compound;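 active means activation above the screen-wide mean activation plus 3 SD, cut at about 130% in these data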
APP 5'UTR act: APP 5'UTR luciferase reporter activation; SH-SY5Y APP 5'UTR luciferase reporter, luminescence; zero percent = DMSO vehicle wells; AID 1276; 190,000 tested, 1% active; activation, % at 2 µM;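 active means activation above a set limit, based on mean plus 3 SD of controls, cut at about 140% in these data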
STAT1 blocker: inhibitors of IFN-gamma induced STAT1 signaling; inhibition, % at 5.5 µM; 200,000 tested, 0.35% active; NIH 3T3 STAT1-luciferase reporter, luminescence;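 active means inhibition above a set limit, the mean inhibition across all tested compounds plus 3 SD, cut at about 34% in these data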
NF-kB neuron act: compounds increasing NF-kB expression in human neuronal cells; NF-kB reporter expression; stronger effect = higher value; fold change at 12.5 µM; 190,000 tested, 1.6% active; in the data active means fold change above about 3.3
STAT3 act: STAT3 signaling activation. U3A cells, IL-6 STAT3-luciferase reporter, luminescence; 100% = signal with IL-6 EC80 alone. activation (% of control), % at 5.6 µM. 190,000 tested, 0.91% active;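 active means activation above the screen-wide mean of compound activation plus 3 SD, cut at about 130% in these data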
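Material: STAT3-luciferase reporter U3A cells. Controls: IL-6-treated wells, 100% activation. Read-out: % activation versus median of IL-6-stimulated wells. Probe or stimulus: IL-6 stimulus at 33 ng/mL final. Timing: compound 1 h, then IL-6 6 h at 37 °C. Signal: reporter luminescence signal.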
Each line names hits and unclear results; the compound was inactive in the other large screens.

COc1cccc(C(=O)Nc2nnc(-c3cccs3)s2)c1	STAT3 inh 57.9
CC1(C(=O)OCC(=O)c2c[nH]c3ccccc23)CC1(Cl)Cl (stereo not drawn)	STAT1 act 137.7, APP 5'UTR act 144.6
CN(C)S(=O)(=O)c1ccc(C(=O)NNC(=O)C2COc3ccccc3O2)cc1 (stereo not drawn)	none
Fc1ccc(-n2nnc(-c3cccnc3)n2)cc1	STAT1 act 149 (no result: STAT3 inh, STAT3 act)
CCOc1cc(C(N)=O)cc(Br)c1OCc1ccccc1	none
Cn1ccnc1SCC(=O)c1cccc(Br)c1	none
Cn1c(NCc2c[nH]c3ccccc23)nc2ccccc21	STAT1 act 139, NF-kB neuron act 3.3, STAT3 act 141
CCOC(=O)/C(C#N)=C/c1cc(C)n(-c2ccc(Br)cc2)c1C	none
O=C1c2ccccc2C(=O)N1CCSc1nncs1	none
Cc1ccc(-c2nc3ccccc3c(=O)n2NC(=S)N(C)C)cc1	none
C=CCn1c(N2CCOCC2)nc2c1c(=O)[nH]c(=O)n2C	none
Cc1cc(C)c[n+](-c2nc3ccccc3nc2C(=C=[N-])C#N)c1	NF-kB neuron act 4.4
Cc1ccc(NC(=O)Nc2ccccc2CC[N+](=O)[O-])cc1	STAT3 act 133.2
COC(=O)c1sc(N2CCN(c3ccc(Cl)cc3)CC2)nc1N	none
O=C(Nc1ccc(Br)cn1)c1cccc2c1-c1ccccc1C2=O	none
Cc1ccccc1Nc1scc(-c2ccc(Cl)cc2)[n+]1-c1ccccc1C	none
Oc1c(C(Nc2ccccn2)c2ccccn2)ccc2cccnc12 (stereo not drawn)	NF-kB neuron act 7.03
COc1cc(/C=C/C(=O)CC(=O)/C=C/c2ccc(O)c(OC)c2)ccc1O	NF-kB neuron act 7.39
CC(C)C/C=C1\CCc2c([nH]c3ccccc23)C1=O	STAT1 act 143.1
Cc1ccc(C(=O)CSc2nsc(C)c2C#N)cc1	APP 5'UTR act 156, NF-kB neuron act 6
O=[N+]([O-])c1ccccc1NCCNc1ncc(C(F)(F)F)cc1Cl	none
COc1cccc(C(=O)/C=C2\Sc3ccccc3N2C)c1	STAT1 act 150, APP 5'UTR act 214
COC(=O)[C@H](Cc1ccccc1)NC(=O)NCc1cccs1	none
Cc1cc(NC(=O)CSc2nc(-c3cccs3)cc(C(F)(F)F)n2)no1	none
CC(=O)OCc1nc2ccccc2s1	STAT1 act 135, STAT3 act 163
O=C(Nc1ccc2c(c1)OCO2)c1cccc(Cl)c1	STAT1 act 129
CNc1oc(-c2ccccc2)nc1C#N	none
CC(/C=N/NC(=O)Cc1cccs1)=C\c1ccco1	none
COc1cc(NC(=O)CC(C)C)ccc1NC(=O)c1ccco1	STAT1 act 141 (no result: NF-kB neuron act)
CC1Cc2cc(/C(O)=C3/C(=O)C(=O)N(CCCn4ccnc4)C3c3ccco3)ccc2O1 (stereo not drawn)	STAT1 act 131.8
CCOc1ccc(Nc2nc(Cc3nnc(SCC(=O)c4ccc(C)c(C)c4)o3)cs2)cc1	none (no result: APP 5'UTR act)
CCN(CC)CCCN(C(=O)Cn1nnc(-c2ccc(OC)c(OC)c2)n1)C(C(=O)NC(C)(C)C)c1ccc(F)cc1 (stereo not drawn)	none
CCC(C)/C(C)=N/NC(=O)c1ccc(CSc2nc3ccccc3s2)cc1 (stereo not drawn)	STAT1 act 130
COc1cccc(Nc2nc3ccc(OC)cc3s2)c1	STAT1 act 129, APP 5'UTR act 195, NF-kB neuron act 4.7
COC(=O)c1cc(Cl)c(NC(=O)c2ccc(F)cc2)cc1OC	none
COc1ccc(NC(=O)c2nc(C)n(-c3ccc([N+](=O)[O-])cc3)n2)cc1	none
CCCCOc1ccc(C(=O)N/N=C/c2ccc(OCCN3CCCCC3)c(OC)c2)cc1	none
COc1cccc(-c2noc(-c3ccc4c(c3)OCO4)n2)c1	STAT3 inh 72, APP 5'UTR act 159, STAT1 blocker 41, NF-kB neuron act 5.7
O=c1c2ccccc2nc2c3ccccc3c(Cl)nn12	none
Cc1ccc(C)c(NC(=O)c2ccc3ccccc3n2)c1	NF-kB neuron act 8.5
O=C(Nc1ccc(Cl)cn1)c1cccc(F)c1	STAT1 act 146, NF-kB neuron act 3.6
CCOc1ccc(N(C)S(=O)(=O)c2ccc(C)c(C(=O)OCC(=O)c3c[nH]c4ccccc34)c2)cc1	none
c1csc(CSc2nc3ccccc3s2)c1	STAT1 act 145
O=C(CCNS(=O)(=O)c1c(Cl)cccc1Cl)OCC(=O)c1ccccc1	none
O=C(/C=C/Nc1cccc(C(F)(F)F)c1)c1ccco1	STAT1 act 132.7
Cc1ccc(-n2c(C)cc(/C=c3/sc4nc5ccccc5n4c3=O)c2C)cc1	STAT3 inh 63, STAT1 blocker 43
C=CCN=C1NN=C(c2ccc3c(c2)OCCO3)CS1	STAT3 inh 89, STAT1 blocker 64
Cc1ccc2[nH]c(C)c(CCNC(=O)C3CCCCC3C(=O)OCC(F)(F)F)c2c1 (stereo not drawn)	none
CC(C)Cn1c(N)c(C=O)c(=O)[nH]c1=O	none
O=C(CSc1cn(Cc2ccccc2)c2ccccc12)Nc1nccs1	STAT1 act 146
COc1cccc(OC)c1C(=O)OCC(=O)Nc1cccnc1Cl	none
CC(CN1CCOCC1)OC(=O)c1ccc2c(c1)OCCO2 (stereo not drawn)	STAT1 act 137.5
Cn1c(SCC(=O)N2CCc3ccccc32)nnc1-c1ccc(S(=O)(=O)N2CCCC2)cc1	none
N#Cc1c(NC(=S)NC(=O)c2ccccc2)sc2c1CCCC2	none
Cc1nc2cc(NC(=O)Nc3ccccc3Cl)ccc2n1C	STAT3 inh 84, APP 5'UTR act 193, STAT1 blocker 40, NF-kB neuron act 3.9
Cn1cccc1/C=C1\CCc2ccccc2C1=O	STAT3 inh 89.2, APP 5'UTR act 166.6, STAT1 blocker 57.6, NF-kB neuron act 5.87
c1ccc(CSc2ccc(-c3ccccn3)nn2)cc1	APP 5'UTR act 138.6, NF-kB neuron act 6.53
COc1nc(-c2ccccc2)cc(C(F)(F)F)n1	none
CCOC(=O)CS(=O)(=O)c1nc(-c2ccccc2)cc(C(F)(F)F)n1	STAT1 blocker 43.4
Cc1ccccc1-c1noc(-c2cccs2)n1	STAT1 act 143
N#Cc1c(/N=C/c2cccs2)sc2c1CCC2	STAT1 act 140
COC(=O)c1sccc1NC(=O)c1ccc(OC)cc1OC	none
CCOC(=O)C1=C(CBr)NC(=O)NC1C (stereo not drawn)	none
O=C(Nc1nc2ccc(Cl)cc2s1)c1ccc(Br)o1	STAT1 act 148.1, NF-kB neuron act 3.5
O=C(Nc1ccccc1)C1Cc2ccccc2CN1C(=O)c1ccco1 (stereo not drawn)	STAT1 act 130, STAT3 act 141
Cc1c(NC(=O)C(C)OC(=O)C23CC4CC(CC(Br)(C4)C2)C3)c(=O)n(-c2ccccc2)n1C (stereo not drawn)	none
Cn1c(CCC(=O)OCC(=O)NCc2ccc3c(c2)OCO3)nc(=O)c2ccccc21	none
CCOc1ccc(C(=O)Nc2cccc(C(C)=O)c2)cc1[N+](=O)[O-]	none
CSc1ccccc1NC(=O)C(=O)c1c[nH]c2ccccc12	STAT1 act 149
O=C(/C=C\Nc1cccc(F)c1)c1ccc2c(c1)OCO2	STAT3 inh 95.7, APP 5'UTR act 196.0, STAT1 blocker 51.5
